According to the EternaBench riboswitch data:

Tested on: MS2 coat protein
Experiment: apparent Kd, MS2 coat protein; higher = weaker binding; RNA-MaP array; FMN 200 µM where present
How it was run: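 The apparent Kd is reported as the median of filtered per-cluster binding-curve fits. To get these curves, designs transcribed by stalled E. coli RNA polymerase on Illumina sequencing-chip clusters were titrated with SNAP-549-labelled MS2 coat protein from 0.7 or 1.5 nM, doubling to 3 µM. Titrations were run without and then with constant ligand in 100 mM Tris-HCl pH 7.5, 80 mM KCl, 4 mM MgCl2, BSA, DTT, yeast tRNA and Tween-20, and green signal was normalised to red-channel RNA signal and control-cluster median Fmax.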

[1] = designed as: OFF switch for flavin mononucleotide, no ligand
[2] = ligand present: flavin mononucleotide, designed as: OFF switch for flavin mononucleotide
[3] = designed as: ON switch for flavin mononucleotide, no ligand
[4] = ligand present: flavin mononucleotide, designed as: ON switch for flavin mononucleotide

UGAUAGGACAGAGGAUAUACGUGCUAGAGAUACUAGCAAAUAAUCCUUACAUGAGGAUCACCCAUGUAGAAGGCUGUCCUAUCU
apparent Kd [1]: 19.3 nM
apparent Kd [2]: 47.4 nM

AGUGUGUGGCAGGAUAUUCCGGUCGUUGGUCGGGAAGAAGGGUCUACAUGAGGAUCACCCAUGUGACCGGUUGA
apparent Kd [1]: 25.6 nM
apparent Kd [2]: 25.6 nM

UUGCCACAUGAGGAUCACCCAUGUGAGGAUAUGGCCUGUUUGGCGUGUGCUGGCUCUGUCAGAAGGCGCGUGGG
apparent Kd [1]: 31.8 nM
apparent Kd [2]: 37.5 nM

GACAUGGUCCAGAAGGGCUAUUUAUUUAAUUAUUAUUUAGAACAGCAUAGCAGGAUAUGGCUAACAUGAGGAUCACCCAUGUUC
apparent Kd [3]: 21.5 nM
apparent Kd [4]: 12.6 nM

UCAUGUUAAGGAUAUACAUGAGGAUCACCCAUGUUUGUUCAAAAUCUUAGAUCCCAAUGUAGAAGGUGGCUGUA
apparent Kd [1]: 75.8 nM
apparent Kd [2]: 75.4 nM

CAGCGAAAGCUGAAUCUGUAGAGAGAGGAUAUACGUCAUAAGAUGCAUACAUGAGGAUCACCCAUGUAGAAGGCUCUCUACAGU
apparent Kd [1]: 5.68 nM
apparent Kd [2]: 6.7 nM

CUAUACAUAUCAGGAUAUCAUCGAGUGGAUUAACACAGUGAUUACAUGAGGAUCACCCAUGUGCUUGAGAAGGGAUUACUAUUU
apparent Kd [1]: 14.6 nM
apparent Kd [2]: 12.9 nM

AAGGACUGAAUAAUAAGUAGAAAUACAUGAGGAUCACCCAUGUAGGAUAUCGUCAGGAAUACUGACGAGAAGGACAUACAGUCC
apparent Kd [1]: 13.6 nM
apparent Kd [2]: 16.7 nM

GCACAUGGCAUAGGAUAUAGAUCGAUUGUUUAAAUAGGUAGUUGGACUUAACUAGAAGGAUGAAACAUGAGGAUCACCCAUGUA
apparent Kd [3]: 394 nM
apparent Kd [4]: 68 nM

GUUUAGUGAGGAUAUGUGGCUUCGAUCGUGCGCGGUCUGCUACAGAAGGCACAUGAGGAUCACCCAUGUUUCUC
apparent Kd [1]: 173 nM
apparent Kd [2]: 527 nM

GGUCUAGGCGAAGGAUAUCCGUCGCGAGAUACUGGAGAAGGUCGCCUUGAUACAUGAGGAUCACCCAUGUGGCGGGUGAACCAA
apparent Kd [1]: 98.5 nM
apparent Kd [2]: 19.3 nM

GGAUAGGACAGAGGAUAUAUGUGCUAGAGAUACUAGCAAAAUUUCCUCACAUGAGGAUCACCCAUGUAGAAGGCUGUCCUAUCG
apparent Kd [1]: 12.9 nM
apparent Kd [2]: 22 nM

UCCUCUUUGAAGAAGGCGUGGCCAUGCAAGCCGCGAGGAUAUUCACAUGAGGAUCACCCAUGUGGAUUUCAGUCCGCUCAAAAC
apparent Kd [1]: 13.4 nM
apparent Kd [2]: 68 nM

UGUUGUAUUACAGGAUAUCUAUUAGUUAUAUUUAGAGAAGGGUAUUCACAUGAGGAUCACCCAUGUAUAUACGAGGAAGUUGUG
apparent Kd [3]: 54.6 nM
apparent Kd [4]: 61.9 nM

AUAAAGUGAGGAUAUCCAAUAUAUGACAUGAGGAUCACCCAUGUUUCCACUCGUACCUCCGGAGAAGGCACAUUUU
apparent Kd [1]: 32.1 nM
apparent Kd [2]: 20.2 nM

UUUUUGUGAGGAUAUCAGUAGUAAAAAAAUAAAAUUACUACUGAGAAGGCACAUGAGGAUCACCCAUGUUUUUU
apparent Kd [1]: 41.7 nM
apparent Kd [2]: 96.5 nM

GUUCAAGUAAAGGAUAUGUAGAGCCGCGAGGCCGCAGAAGGUUGCACAUGAGGAUCACCCAUGUCGUCUCUGAU
apparent Kd [1]: 17.1 nM
apparent Kd [2]: 21.2 nM

UUGGCGACGUAGAAGGGUGACAUGAGGAUCACCCAUGUGCCGAUAUUUCUCGAGAUAUGUCGGCCACAGGAUAUACGUGCCAUC
apparent Kd [3]: 59.3 nM
apparent Kd [4]: 31.9 nM

GGAAACUACGAGAAGGACAUGUGGUCCUUCAGUUACAUGAGGAUCACCCAUGUAGGAUAUCGUAGUUUCAGGAUCGUGAGAUCU
apparent Kd [1]: 35.4 nM
apparent Kd [2]: 13.7 nM

UUUGGGUGGCUGGAGGAUAUCCUGGUUGUUACAUGAGGAUCACCCAUGUGCCGCGCGGUUCGCGAGGAGAAGGCUGGCGGCCGUU
apparent Kd [3]: 147 nM
apparent Kd [4]: 33.6 nM

AUUAUGAAUGCAGGAUAUGAUUAACAUGAGGAUCACCCAUGUGGUGUUGUGAGUAAGGAGAGUGAUCAGAAGGGCAUUUUUUUU
apparent Kd [3]: 593 nM
apparent Kd [4]: 585 nM

CGAUGUUAUGUCAGGAUAUGCAUUGCGAAAGCAAUGCAGAAGGGACAUGAGGAUCACCCAUGUCCUAACCAUCG
apparent Kd [1]: 13.2 nM
apparent Kd [2]: 20.1 nM

AAUUAUUUUUGAGGAUAUGGUAGUGAAACACUACCAGAAGGCGGAAUAAACAUGAGGAUCACCCAUGUGAGCCUGAUGCUUAUG
apparent Kd [1]: 22 nM
apparent Kd [2]: 42.6 nM
